Assay results reported in ChEMBL document CHEMBL4007404, “Identification of High-Potency Human TLR8 and Dual TLR7/TLR8 Agonists in Pyrimidine-2,4-diamines” (J Med Chem, 2017).
Activity calls are given as the source filed them. The calls are words filed in the database; no cut-off is given here.

Legend:
[1] = molecular target: T1, Toll-like receptor 8 (Homo sapiens) (UniProt Q9NR97); assay: Agonist activity at human TLR8 expressed in HEK293 cells co-expressing secreted alkaline phosphatase assessed as induction of NF-kappaB/AP-1 promoter activity by measuring increase in secreted alkaline phosphatase level at 100 uM by spectrophotometric method; assay type: cell-based
T1 sequence (whole entry): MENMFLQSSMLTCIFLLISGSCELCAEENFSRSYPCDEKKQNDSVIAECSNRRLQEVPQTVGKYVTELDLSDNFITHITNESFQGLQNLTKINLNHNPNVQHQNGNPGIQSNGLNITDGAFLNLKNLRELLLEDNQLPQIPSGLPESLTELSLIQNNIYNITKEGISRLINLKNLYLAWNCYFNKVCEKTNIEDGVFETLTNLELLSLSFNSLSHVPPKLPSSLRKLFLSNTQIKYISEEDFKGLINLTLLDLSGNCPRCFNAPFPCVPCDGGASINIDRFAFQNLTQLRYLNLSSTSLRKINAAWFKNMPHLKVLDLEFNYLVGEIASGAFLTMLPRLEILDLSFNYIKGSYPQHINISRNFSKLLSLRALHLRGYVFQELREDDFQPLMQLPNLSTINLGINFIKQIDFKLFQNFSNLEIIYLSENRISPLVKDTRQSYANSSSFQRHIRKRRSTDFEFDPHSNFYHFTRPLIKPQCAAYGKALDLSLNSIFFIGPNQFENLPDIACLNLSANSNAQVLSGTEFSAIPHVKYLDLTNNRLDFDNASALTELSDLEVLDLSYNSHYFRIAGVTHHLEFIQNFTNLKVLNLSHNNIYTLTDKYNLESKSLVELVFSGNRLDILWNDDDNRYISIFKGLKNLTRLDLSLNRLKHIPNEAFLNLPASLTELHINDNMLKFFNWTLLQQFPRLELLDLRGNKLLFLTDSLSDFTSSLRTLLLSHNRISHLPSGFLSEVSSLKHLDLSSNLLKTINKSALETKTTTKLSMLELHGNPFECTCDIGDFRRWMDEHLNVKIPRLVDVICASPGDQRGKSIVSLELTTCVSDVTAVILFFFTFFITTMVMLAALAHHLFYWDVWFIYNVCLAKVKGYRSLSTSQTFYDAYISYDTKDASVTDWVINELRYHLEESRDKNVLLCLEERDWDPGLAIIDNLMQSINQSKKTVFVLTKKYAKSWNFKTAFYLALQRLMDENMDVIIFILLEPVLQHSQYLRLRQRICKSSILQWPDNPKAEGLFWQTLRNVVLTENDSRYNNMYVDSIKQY
Outline: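 HEK293 cells stably co-transfected with human TLR8 and NF-κB/AP-1-driven secreted alkaline phosphatase, kept in selection medium. Cells seeded at ~10⁵ cells/ml in 384-well plates with graded stimulus concentrations. Supernatant sAP read spectrophotometrically at 620 nm with an alkaline phosphatase-specific chromogen. TLR-2/-3/-4/-5/-9 reporter lines served as counter-screens.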

[2] = molecular target: T1, Toll-like receptor 8 (Homo sapiens); assay: Agonist activity at TLR8 in human PBMC assessed as induction of TNF-alpha production after 16 hrs by multiplexed immunoassay
Outline: (§1)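 Fresh human PBMCs were isolated from venous blood in cell preparation tubes. They were stimulated at 10^5 cells per well for 16 h with graded compound concentrations. Supernatants were taken off by centrifugation and assayed in duplicate on a 41-analyte magnetic bead cytokine/chemokine multiplex panel. Panel analytes include IFN-α2, IFN-γ, IL-12 (p40) and TNF-α.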

[3] = molecular target: T1, Toll-like receptor 8 (Homo sapiens); assay: Agonist activity at TLR8 in human PBMC assessed as induction of IL-12p40 production after 16 hrs by multiplexed immunoassay; outline: as §1
[4] = molecular target: T1, Toll-like receptor 8 (Homo sapiens); assay: Agonist activity at TLR8 in human PBMC assessed as induction of IFN-gamma production after 16 hrs by multiplexed immunoassay; outline: as §1
[5] = molecular target: T1, Toll-like receptor 8 (Homo sapiens); assay: Agonist activity at TLR8 in human CD141 positive conventional dendritic cells assessed as upregulation of CD80 expression after 16 hrs by efluor 780 dye based flow cytometry
Outline: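 Human PBMCs were incubated with serial compound dilutions at 37 °C for 16 h, with DMSO controls. Cells were stained with eFluor780 viability dye, then lineage and DC antibodies plus CD80 PE, and fixed. 250,000 gated events were acquired. pDCs were gated as Live Lin⁻ CD123⁺ CD303⁺ CD304⁺ HLA-DR⁺. cDCs were gated as Lin⁻ CD1c⁺ CD141⁻ CD11c⁺ HLA-DR⁺ or Lin⁻ CD141⁺ CD1c⁻ HLA-DR⁺. Median fluorescence intensity was quantified.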

[6] = molecular target: T2, Toll-like receptor 7 (Homo sapiens) (UniProt Q9NYK1); assay: Agonist activity at TLR7 in human PBMC assessed as induction of IFN-alpha production after 16 hrs by multiplexed immunoassay; outline: as §1
T2 sequence (whole entry): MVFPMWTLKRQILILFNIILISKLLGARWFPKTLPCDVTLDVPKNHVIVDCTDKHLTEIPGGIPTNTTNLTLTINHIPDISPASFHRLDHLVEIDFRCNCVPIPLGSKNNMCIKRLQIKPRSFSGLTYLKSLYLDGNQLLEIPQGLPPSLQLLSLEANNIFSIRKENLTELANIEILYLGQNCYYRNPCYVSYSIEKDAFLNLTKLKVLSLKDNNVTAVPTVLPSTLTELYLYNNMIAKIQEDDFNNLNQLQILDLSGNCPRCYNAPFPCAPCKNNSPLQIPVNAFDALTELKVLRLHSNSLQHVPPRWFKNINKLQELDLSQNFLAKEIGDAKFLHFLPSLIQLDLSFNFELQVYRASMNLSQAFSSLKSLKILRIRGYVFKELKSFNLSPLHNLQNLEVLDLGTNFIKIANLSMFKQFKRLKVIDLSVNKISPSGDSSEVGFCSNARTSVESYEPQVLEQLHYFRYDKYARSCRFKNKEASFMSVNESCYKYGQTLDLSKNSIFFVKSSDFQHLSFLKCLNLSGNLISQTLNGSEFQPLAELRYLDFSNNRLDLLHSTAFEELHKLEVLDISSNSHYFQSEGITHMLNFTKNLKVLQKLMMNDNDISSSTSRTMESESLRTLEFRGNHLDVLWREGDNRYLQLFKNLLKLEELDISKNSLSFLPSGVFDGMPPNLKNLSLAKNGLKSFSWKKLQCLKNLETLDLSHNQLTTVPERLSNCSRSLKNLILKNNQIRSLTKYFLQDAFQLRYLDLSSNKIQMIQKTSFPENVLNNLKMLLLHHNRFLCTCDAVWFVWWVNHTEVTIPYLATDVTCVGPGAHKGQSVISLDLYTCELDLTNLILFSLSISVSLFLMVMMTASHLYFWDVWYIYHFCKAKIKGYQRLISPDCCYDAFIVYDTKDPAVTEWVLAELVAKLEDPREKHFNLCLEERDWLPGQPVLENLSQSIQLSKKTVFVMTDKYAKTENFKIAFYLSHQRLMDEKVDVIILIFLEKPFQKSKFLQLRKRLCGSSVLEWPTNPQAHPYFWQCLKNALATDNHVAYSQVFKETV

CCCCNc1nc(N)nc(C)c1C#CCc1ccccc1
Activity [1]: inactive

CCCCNc1nc(N)nc(C)c1CCCC1CCCCC1
Activity [1]: inactive

CCCCNc1nc(N)nc(C)c1CCCN1Cc2ccccc2C1
Activity [2]: Active
Activity [3]: Active
Activity [4]: Active

CCCCNc1nc(N)nc(C)c1CCCN1CCOCC1
Activity [5]: Active

CCCCNc1nc(N)nc(C)c1CCCc1ccccc1
Activity [4]: inactive
Activity [6]: Active

CCCCNc1nc(N)nc(C)c1CCCN1CCCCC1
Activity [2]: Active
Activity [3]: Active
Activity [4]: Active

CCCCNc1nc(N)nc(C)c1CCCn1c(C)nc2ccccc21
Activity [2]: Active
Activity [3]: Active
Activity [4]: Active
Activity [6]: Active
